Compound activity: PubChem, several laboratories
Exocytosis inh: blocks lytic granule exocytosis; 360,000 tested, 0.66% active; inhibition, % at 10 µM; TALL-104 LAMP-1 surface exposure, flow cytometry; cells stimulated with thapsigargin and PMA; AID 651702;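 active = inhibition above about 55%, limit read from the data; inconclusive = no clear call, values can overlap the other calls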
H9c2 protect: modulators protecting cardiomyocytes from myocardial damage. H9c2 cardiomyocytes, H2O2 injury protection, ATPLite, 2 h. protection from H2O2 cell death, % at 20 µM. 360,000 tested, 0.63% active. AID 588492;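 active = compounds giving at least 50% protection of heart cells from peroxide-induced death in the single-dose screen, raw or plate-pattern-corrected value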;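 also: 0% = DMSO wells with peroxide and 100% = DMSO wells without peroxide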
HNF4A DNA FP: change in binding of human HNF4 alpha to DNA. activity change, % at 10 µM. 360,000 tested, 0.3% active. P41235. HNF4a-FITC DNA binding, fluorescence polarization, 1 h; in the data active = activity change above about 30%, passing the limit was not always enough
Myeloid diff 2: promotes myeloid progenitor differentiation; ER-HoxA9 myeloid progenitors, lysozyme-GFP differentiation, flow cytometry; calls only at 10 µM; 360,000 tested, 1% active;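 active = normalized GFP-positive differentiation at or above the plate's own cutoff, the solvent-only control mean plus 3 SD; inconclusive = no clear call, values can overlap the other calls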;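 also: cells exposed to compound for four days before flow analysis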
Pemphigus Ab inh: inhibitors of pemphigus antibody binding to human desmoglein-3 | 310,000 tested, 0.48% active | binding (percent of control), % at 10 µM | P32926 | AID 588358 | DSG3-coupled beads, scFv-anti-DSG3-GFP binding, flow cytometry; hits give low values;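 active = binding more than 3 SD below its plate's average and above zero; inconclusive = below that plate limit but binding exactly zero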;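 also: hits lower antibody fragment binding to DSG3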
Target sequence (P32926 whole entry, looked up, the tested form may be a part): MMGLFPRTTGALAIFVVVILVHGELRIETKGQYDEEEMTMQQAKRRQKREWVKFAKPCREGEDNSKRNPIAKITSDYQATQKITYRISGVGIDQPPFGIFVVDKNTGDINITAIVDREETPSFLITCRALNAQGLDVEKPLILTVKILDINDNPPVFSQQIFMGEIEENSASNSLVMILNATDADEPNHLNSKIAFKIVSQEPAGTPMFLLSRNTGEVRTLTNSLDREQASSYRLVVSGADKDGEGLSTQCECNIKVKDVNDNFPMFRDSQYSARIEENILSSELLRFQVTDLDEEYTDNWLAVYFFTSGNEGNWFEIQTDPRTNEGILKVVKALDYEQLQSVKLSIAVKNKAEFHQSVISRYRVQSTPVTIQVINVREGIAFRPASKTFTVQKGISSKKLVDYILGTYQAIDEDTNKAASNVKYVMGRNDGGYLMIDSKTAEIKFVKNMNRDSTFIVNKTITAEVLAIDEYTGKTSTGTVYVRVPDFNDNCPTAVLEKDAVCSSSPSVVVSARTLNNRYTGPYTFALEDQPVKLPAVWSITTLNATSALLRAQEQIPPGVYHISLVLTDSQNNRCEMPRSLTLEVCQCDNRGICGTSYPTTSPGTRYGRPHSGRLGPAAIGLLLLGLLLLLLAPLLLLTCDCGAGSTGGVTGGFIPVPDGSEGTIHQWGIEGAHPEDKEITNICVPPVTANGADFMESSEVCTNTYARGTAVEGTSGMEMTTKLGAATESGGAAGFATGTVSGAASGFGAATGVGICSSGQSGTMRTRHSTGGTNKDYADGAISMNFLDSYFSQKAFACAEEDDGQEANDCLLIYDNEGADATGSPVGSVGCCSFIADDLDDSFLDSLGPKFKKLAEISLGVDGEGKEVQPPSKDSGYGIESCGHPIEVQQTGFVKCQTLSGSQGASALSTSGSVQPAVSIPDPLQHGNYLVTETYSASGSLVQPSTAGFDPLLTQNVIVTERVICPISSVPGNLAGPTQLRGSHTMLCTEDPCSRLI
SENP1 inh: blocks the human SENP1 SUMO protease catalytic domain. Q9P0U3. recombinant SENP1 catalytic domain, CyPet-SUMO1-YPet FRET cleavage. inhibition, % at 10 µM. 360,000 tested, 0.21% active. AID 624204;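 active = inhibition at least 30% at 10 µM, raw YFP signal under a set limit, fluorescence ratio 0.5 to 1.5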;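 also: 0% = enzyme with DMSO and 100% = no enzyme wells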
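System: Recombinant human SENP1 catalytic domain, His6-tagged | Incubation: Enzyme reaction for 50 min at room temperature, dark | Medium: Tris pH 8 with BME, BSA, NP40 and catalase | Also added: 25 nM SUMO1 FRET substrate | Compound: 10 µM single point, 0.5% DMSO | Measured by: FRET fluorescence in CFP and YFP emission channels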
Myeloid diff: myeloid differentiation induction; shares compounds with Myeloid diff 2; ER-HoxA9 myeloid progenitors, GFP/Mac1 double-positive flow; calls only; 2,300 tested, 2% active; AID 651706;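 active = share of green or green-and-red cells above 9 and 9% in run 1 or 4 and 3% in run 2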
GFP autofluor: flagged as fluorescent in myeloid differentiation counter-screen; shares compounds with Myeloid diff 2; ER-HoxA9 myeloid progenitors, no estrogen, GFP autofluorescence flow cytometry; vehicle wells 0%, positive control 100%; fluorescence response, % (test concentration not listed); 2,300 tested, 7.4% active; AID 651707;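 active = over 5% cells positive for green fluorescent reporter, or over 2% positive for both it and APC stain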;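 also: range taken on the double positive population between DMSO and positive control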
The depositor's hits bear a star; i = inactive; ? = inconclusive; · = no result shown; + = active, no number. An excerpt weighted towards active compounds, which were near 3% of everything screened.

SMILES	Exocytosis inh	H9c2 protect	HNF4A DNA FP	Myeloid diff 2	Pemphigus Ab inh	SENP1 inh	Myeloid diff	GFP autofluor
CCCCCSc1nncc(=O)[nH]1	0.0	-0.5	2.8	+	91.5	2.3	i	0.7
O=c1[nH]c(/C=C2\C=Nc3ccccc32)c(O)n1Cc1ccccc1F	3.8	-9.9	1.8	i	94.3	-39.5	i	0.0
NS(=O)(=O)c1ccc(Nc2ncccc2[N+](=O)[O-])cc1	-0.8	2.3	-0.3	+	100.6	-0.4	i	0.2
CC1(C)CC(=O)C2=C(C1)OC1OC(=O)CC21C (centres undefined)	2.3	-0.5	-4.0	i	81.6	1.2	·	·
CCCn1c(CN2CCN(C(=O)OCC)CC2)nc2cc([N+](=O)[O-])ccc21	1.0	-7.3	-0.6	i	107.4	0.0	·	·
Cc1ccc2nc(NC(=O)CSCC(=O)OCC(=O)c3ccccc3)sc2c1	-1.3	-5.1	-0.5	+	95.3	-3.0	i	0.2
Cc1ccc(/C=N/NC(=O)c2cc3c(s2)CCCC3)o1	7.1	2.4	-4.9	i	·	-3.9	i	0.3
Cc1ccc(NC(=O)c2ccnc(C(C)(C)C)c2)cc1	4.9	1.5	0.8	i	·	1.3	i	0.2
COc1ccc(C(=O)C2CCCN(C(=O)c3cc(C(C)C)no3)C2)cc1F (centres undefined)	2.5	-4.0	1.0	i	105.4	3.8	·	·
COc1ccc(C(=O)N[C@H](C(=O)Nc2cccc(S(=O)(=O)N3CCOCC3)c2)C(C)C)cc1	-0.9	-3.1	-1.6	+	105.4	-0.2	i	0.0
O=C(NCCN1CCOCC1)c1cc([N+](=O)[O-])cc([N+](=O)[O-])c1	-0.9	-2.2	3.0	i	110.5	0.9	·	·
COc1ccc(Nc2nnc(SCC(=O)Nc3ccc4[nH]c(=O)[nH]c4c3)s2)cc1	-1.2	-6.7	-0.4	i	91.3	-9.9	·	·
O=C(NCc1ccc2c(c1)OCO2)C1CCN(c2ncccn2)CC1	1.7	6.3	-5.9	i	88.3	-2.6	i	0.6
CN(C)S(=O)(=O)c1cccc(NC(=S)NCCc2ccccn2)c1	-1.9	-9.9	6.5	i	98.9	0.3	·	·
Cc1cc(C)cc(N2C(N)=NC(N)=NC2c2ccccc2F)c1 (centres undefined)	9.6	3.0	-2.1	i	96.0	-0.7	i	0.0
CCN1C(=O)[C@H]2[C@H]3CN=C(SCc4ccccc4)N3[C@@](Cc3ccccc3)(C(=O)OC)[C@H]2C1=O	-0.8	-2.3	-5.0	i	105.5	2.5	i	0.8
CC1(C)N=C(N)NC(Nc2ccc(Br)cc2)=N1	-3.4	3.7	5.0	+	108.1	0.2	i	0.7
COc1cccc(-c2c(C#N)c(N)nc3c2c(C)nn3-c2ccccc2)c1O	-0.7	1.9	4.1	i	108.7	26.6	·	·
COc1ccc(F)cc1-c1cc(C(=O)NCc2cccc(Cl)c2)[nH]n1	-2.9	5.3	6.3	i	·	-2.6	·	·
CC(=O)N1CCc2c(sc(NC(=O)c3ccc([N+](=O)[O-])o3)c2C#N)C1	9.6	-13.4	-4.7	+	86.8	-31.8	i	0.0
N#CCc1nc2n(n1)Cc1ccccc1-2	9.2	2.8	-1.9	i	85.1	4.1	i	0.0
CCn1c(CNC(=O)COc2ccc(C(C)C)cc2)nnc1SCC(=O)Nc1ccc(F)cc1	1.4	-8.7	-0.1	i	101.6	0.2	i	0.0
CC(C)C1C(=O)N(Cc2cn(CCC3OCCCO3)nn2)CCS(=O)(=O)N1Cc1ccc(-c2cccc(CO)c2)cc1 (centres undefined)	-3.3	4.6	-9.9	i	·	2.4	i	1.3
COc1ccc(CN(C)c2ccc(S(=O)(=O)N3CCN(C)CC3)cc2[N+](=O)[O-])cc1OC	-1.4	-27.3	-1.2	i	99.3	1.3	i	0.9
COc1ccc(NC(=O)COC(=O)c2ccc3ccccc3n2)cc1	-0.7	7.3	-1.6	i	104.0	7.0	·	·
SMILES	Exocytosis inh	H9c2 protect	HNF4A DNA FP	Myeloid diff 2	Pemphigus Ab inh	SENP1 inh	Myeloid diff	GFP autofluor
N#Cc1ccc(-c2csc(NC(=O)/C=C/c3cccs3)n2)cc1	3.4	5.6	-0.6	+	93.1	-0.2	i	0.0
CCC/C=C/c1ccc(CN2C(C(C)C)C(=O)N(Cc3cn(CCC4OCCO4)nn3)CCS2(=O)=O)cc1 (centres undefined)	-1.8	-5.3	-2.9	i	·	2.7	i	0.0
CCOc1cccc(=O)c2c(C)oc(C)c12	-3.3	1.4	-3.4	i	100.3	8.5	i	0.6
CC(=O)Nc1ccc(NC(=O)c2ccc(S(=O)(=O)N(C)c3ccccc3)cc2)cc1	0.5	-7.5	-0.1	i	·	1.5	·	·
CC(=O)c1c(N2CCOCC2)nc(=S)n(-c2ccc([N+](=O)[O-])cc2)c1C	0.5	0.3	-2.5	i	101.7	2.3	i	1.2
Cc1cccn2c(=O)c(/C=C3\SC(=S)NC3=O)c(NCCCN3CCOCC3)nc12	40.5	-16.0	108.9*	+	95.8	-35.5	i	1.4
CCOc1ccc(/C=N/NC(=O)c2ccccc2Cl)cc1CN1CC2CC(C1)c1cccc(=O)n1C2 (centres undefined)	-4.1	3.0	0.8	i	105.1	-3.5	i	0.0
COC(=O)c1c(-c2ccccc2)c[nH]c1C	2.0	0.8	1.0	i	115.0	2.7	·	·
CCOC(=O)C1CCN(S(=O)(=O)CCNC(=O)c2cccc(OC)c2)CC1	7.3	1.9	1.3	i	100.4	2.5	·	·
COc1cc(CNCCc2ccc(S(N)(=O)=O)cc2)ccc1OCc1ccc(Cl)cc1	34.8	-16.2	4.7	i	110.7	0.9	·	·
O=C(COc1ccc(-n2cnnn2)cc1)Nc1ccc(F)cc1	-1.0	-2.1	-0.8	i	94.0	0.7	·	·
COc1ccc(S(=O)(=O)N(C)CC(=O)Nc2ccc(F)cc2)cc1	0.0	-0.4	-1.2	i	·	2.0	i	0.0
Cc1nc(NCc2ccco2)c2c(C)c(C)sc2n1	-2.6	-16.0	-2.8	?	97.1	1.2	·	·
O=C(C[n+]1ccc(C(=O)NCc2ccccc2)cc1)c1ccc2c(c1)OCCO2	-1.3	0.4	3.6	i	122.0	-14.5	·	·
CCOc1ccccc1C(C(=O)NCCOC)N(CCOC)C(=O)Cn1nnc2ccccc21 (centres undefined)	-0.7	0.2	7.6	i	93.8	5.1	i	0.0
CC1(C)CC(=O)C2=C(C1)N(Cc1ccco1)C(=O)C2(NC(=O)C1CCCCC1)C(F)(F)F (centres undefined)	12.1	-0.7	-0.3	i	·	-1.0	i	0.3
COc1ccc(C(=O)C[n+]2ccc(N(C)C)cc2)cc1	-1.7	-2.3	-3.6	i	·	-0.4	i	0.4
O=C(CN(C(=O)C1CSC(=O)C1)c1cccc(F)c1)NCc1ccc2c(c1)OCO2 (centres undefined)	-0.7	-0.6	-2.9	i	111.0	-1.7	·	·
